The text below walks through data of PMC12700136 (Journal of medicinal chemistry, 2025).

The target in data set [1] is T1, ClpP (Homo sapiens, UniProt Q16740). Briefly: Thermal shift assay. The format is binding. To be noted: MDA-MB-468 lysates. Summed up:
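Test compound at increasing concentrations added to 10 μg MDA-MB-468 lysate, 15 min at 23 °C. Heated 67 °C for 3 min, precipitated 3 min at 23 °C, spun 14,000 rpm, 20 min, 4 °C. Soluble ClpP detected by anti-ClpP immunoblot against unheated and no-compound controls; quantified as mean ± SD of two independent experiments.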

Data set [2] has as its target T1, ClpP. Description: Thermal shift assay. The format is cell-based. Particulars: MDA-MB-468 cells treated 30 min. Summed up: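 MDA-MB-468 cells seeded at 1 million per well the day before, then exposed to test compound for 30 min at 37 °C. Washed in PBS, scraped into PBS with […] inhibitors, heated 67 °C for 3 min, lysed by freeze–thaw, spun 14,000 rpm 20 min at 4 °C. Soluble ClpP immunoblotted; normalized quantification, mean ± SD of two independent experiments.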

The target in data set [3] is purified human ClpP (hClpP) (Homo sapiens, UniProt Q16740). Description: Differential scanning fluorimetry. To be noted: vs DMSO. Type of data set: binding. Summed up: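 Human ClpP lacking mitochondrial sequence, expressed in E. coli BL21(DE3) as N-terminal 2x(His6-thrombin)-SUMO-TEV fusion (1 mM IPTG, 4 h, 37 °C), cobalt-resin purified. Protein at 0.5 mg/mL final in 25 mM Tris-HCl pH 7.5 with SYPRO Orange; held 25 °C 2 min, ramped 25–95 °C at 0.05 °C/s. ΔTm versus DMSO; mean ± SD, four independent experiments.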
In general terms: Differential scanning fluorimetry follows unfolding on heating by fluorescence.

The next data set concerns DAP13. Briefly: DAP13 degradation assay. Particulars: 24 h, MDA-MB-468 cells; for DAP13 degraded: 25 nM; for DAP13 degradation at high concentrations: 100, 150 and 200 nM. Type of data set: cell-based, human.
Data set [4] has as its system MDA-MB-468 cells. Briefly: Seahorse mitochondrial respiration assay. Particulars: 50 nM for 12, 24 and 48 h. Type of data set: cell-based, human. Summed up: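 Cells were plated at 250,000 per well and treated for 12, 24 or 48 h. One hour before reading, medium was changed to XF DMEM (1 mM pyruvate, 2 mM glutamine, 10 mM glucose, pH 7.4). The Mito Stress Test used final 1 μM oligomycin, 1 μM FCCP and 0.5 μM antimycin A. OCR was read at baseline and after sequential oligomycin, FCCP and rotenone additions.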

The subject of data set [5] is MDA-MB-468 cells. Briefly: Western blot analysis of apoptosis markers. To be noted: 1 μM, 72 h. The format is cell-based, human. Summed up: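 MDA-MB-468 cells exposed to vehicle or 1 μM test compound for 72 h. Lysates probed by immunoblot for apoptosis markers including caspase-3. Blots representative of two independent experiments.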
Data set [6] concerns MDA-MB-468 cells. Description: Flow-cytometry-based apoptosis detection. The format is cell-based, human. To be noted: 1 μM, 72 h. Summed up:
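MDA-MB-468 cells given DMSO or 1 μM test compound for 72 h at 37 °C, 5% CO2. Washed twice in FACS buffer (50 mM PBS, 2 mM EDTA, 2% FBS), stained with fixable viability dye eFluor 780 for 30 min at 4 °C, washed, then analysed by flow cytometry for dead-cell labelling.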

Data set [7] deals with MDA-MB-468 cells. Description: Viability assay. The format is cell-based, human. To be noted: for pIC50: read-out: IC50 (viability). Summed up: (§1)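 Cells (DMEM/F12 + GlutaMax, 10% FBS, 1% pen-strep) seeded at 5,000 per well 24 h before dosing, in quadruplicate. Medium replaced with test compound-containing medium for 72 h. Viability read after 3 h AlamarBlue incubation by colorimetric change, normalized to vehicle control. IC50 from curves; mean ± SD of three independent experiments.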

In the next data set the test system is MDA-MB-231 cells. Briefly: Viability assay. Type of data set: cell-based, human. Particulars: MDA-MB-231, 72 h; for pIC50: read-out: IC50 (viability). Summed up: as §1
For another data set, the system named is SK-BR-3 cells. Description: Viability assay. Type of data set: cell-based, human. Particulars: SK-BR-3, 72 h; for pIC50: read-out: IC50 (viability). Summed up:
as §1

For the next data set, the system named is MCF-7 cells. Briefly: Viability assay. Type of data set: cell-based, human. Particulars: for pIC50: read-out: IC50 (viability). Summed up:
as §1

Another data set relates to BT-474 cells. Description: Viability assay. Particulars: BT-474, 72 h; for pIC50: read-out: IC50 (viability). The format is cell-based, human. Summed up: as §1
For data set [8], the system named is ONC212-resistant MDA-MB-468 cells. Briefly: Viability assay. Type of data set: cell-based, human. To be noted: for pIC50: read-out: IC50 (viability); for increase in the IC50 value, resistant vs wild-type cells: ONC212-resistant vs wild-type MDA-MB-468, 72 h. Summed up:
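Resistant MDA-MB-468 line selected by continuous 50 nM reference ClpP agonist, medium changed every 3 days. Cells expanded drug-free and re-exposed over several cycles until growth exceeded death. Wild-type and resistant cells seeded at 5,000 per well, quadruplicate, and dosed 72 h. AlamarBlue read after 3 h, normalized to vehicle; mean ± SD, three independent experiments.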

The nature of data set [9]: Mouse pharmacokinetic study. Particulars: Swiss albino mice, single IP administration, 50 mg/kg. The format is in vivo. Summed up: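 Three male Swiss Albino mice received a single intraperitoneal dose in 100% v/v normal saline. About 60 μL of blood was drawn at 0.5, 2 and 8 h. Plasma was stored at −70 °C until a fit-for-purpose LC-MS/MS assay. Concentrations are the average of the 3 mice, with ± SEM.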

The subject of the next data set is cancer cells. Particulars: cited from earlier work.

pIC50: −log10 of the molar value. Read-outs that look alike come from different tables or passages of the source.

T1 sequence (Q16740 57-277): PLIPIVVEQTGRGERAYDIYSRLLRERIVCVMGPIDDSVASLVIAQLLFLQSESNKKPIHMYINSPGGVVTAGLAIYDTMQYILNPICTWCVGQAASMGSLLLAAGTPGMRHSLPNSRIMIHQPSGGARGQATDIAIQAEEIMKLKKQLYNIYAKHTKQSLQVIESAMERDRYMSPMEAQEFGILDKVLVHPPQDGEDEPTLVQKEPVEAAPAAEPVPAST
Sequence of purified human ClpP (hClpP) (Q16740 57-277): as above

For orientation: pIC50 means −log10 of the IC50, conventionally taken in molar units. As to `N#Cc1cccc(CN2CCC3=C(C2)C(=O)N(Cc2ccc(C(F)(F)F)cc2OCCN)C2=NCCN23)c1` [Compound 9, 3-((4-(2-(2-Aminoethoxy)-4-(trifluoromethyl)benzyl)-5-oxo-1,2,4,5,8,9-hexahydroimidazo[1,2-a]pyrido[3,4-e]pyrimidin-7(6H)-yl)methyl)benzonitrile], at ClpP [1], the “concentration at which ClpP was stabilized (TSA)” value is 0.313 µM. In addition, the “ClpP binding/stabilization by TSA (comparison in words)” value at ClpP [1] (heated at 67 °C, WB) is on record as “superior stabilization of ClpP”. The “concentration at which ClpP was stabilized (TSA in live cells)” value at ClpP [2] is 0.08 µM. In addition, the “thermal shift of purified hClpP (DSF)” value in data set [3] is given as “very significant thermal shift”. Further, the DAP13 degraded entry in the data set on DAP13 is “more than 50%”. Also, the “DAP13 degradation at high concentrations” value in the data set with DAP13 is given as “degraded DAP13”. For the same compound, the “effect on basal respiration, ATP generation and maximal respiration” value in the data set on MDA-MB-468 cells [4] is “reduced basal respiration, ATP generation and maximal respiration at all time points tested”. For the same compound, the “cleaved caspase 3 and cleaved PARP levels” value in the data set on MDA-MB-468 cells [5] was “increased the cleaved caspase 3 and cleaved PARP levels”. Besides, the “protein levels of full-length caspase 3 and PARP” value in the data set with MDA-MB-468 cells [5] is given as “reduction”. The “late-stage apoptosis (eFluor 780)” value with MDA-MB-468 cells [6] is “effectively induced late-stage apoptosis”. The negative logarithm of the IC50 (pIC50) with MDA-MB-468 cells [7] (Homo sapiens, MDA-MB-468, 72 h) was 7.97; in the data set with MDA-MB-231 cells (Homo sapiens) it was 7.86; in the data set with SK-BR-3 cells (Homo sapiens) it was 7.94; with MCF-7 cells (Homo sapiens, MCF7, 72 h) it was 8.15; in the data set with BT-474 cells (Homo sapiens), 8.10; in [8] (Homo sapiens, MDA-MB-468, 72 h) it was 7.56. Moreover, the “fold improvement of IC50 vs ONC212” value with MDA-MB-468 cells [7] (MDA-MB-468, 72 h) is listed as “approximately 3.5 fold”; in the data set with MDA-MB-231 cells it was “approximately 3.5 fold”; with SK-BR-3 cells, “approximately 10 fold”; with MCF-7 cells (MCF-7, 72 h), “approximately 9 fold”; in the data set on BT-474 cells, “approximately 4 fold”. For the same compound, the “increase in the IC50 value, resistant vs wild-type cells” value in [8] amounted to 2.6 fold. For the same compound, the “bioavailability (plasma concentrations)” value in data set [9] is “bioavailable in mice via IP injection”. Further, the tolerability result in data set [9] was “well tolerated”.

For the compound `Cc1ccccc1CN1C(=O)C2=C(CCN(Cc3ccccc3)C2)N2CCN=C12` [ONC201], the “concentrations required to significantly affect cancer cell survival” value with cancer cells is on record as “micromolar range”.

As for `O=C1C2=C(CCN(Cc3ccccc3)C2)N2CCN=C2N1Cc1ccc(C(F)(F)F)cc1` [ONC212, reference compound], the “concentration at which ClpP was stabilized (TSA)” value on ClpP [1] is no less than 2.5 µM. Further, the “concentration at which ClpP was stabilized (TSA in live cells)” value at ClpP [2] came out at 0.63 µM. Further, in data set [3], the “thermal shift of purified hClpP (DSF)” value is reported as “very significant thermal shift”. In addition, the DAP13 degraded entry in the data set with DAP13 is on record as “did not significantly degrade DAP13”. For the same compound, the “DAP13 degradation at high concentrations” value in the data set on DAP13 was “degraded DAP13”. In addition, the “effect on basal respiration, ATP generation and maximal respiration” value in the data set with MDA-MB-468 cells [4] is on record as “significantly affected these mitochondrial functions only at 48 h”. In addition, the “protein levels of full-length caspase 3 and PARP” value in the data set on MDA-MB-468 cells [5] is “reduction”. Further, the “late-stage apoptosis (eFluor 780)” value in the data set with MDA-MB-468 cells [6] is recorded as “effectively induced late-stage apoptosis”. Further, the pIC50 in the data set on MDA-MB-468 cells [7] (MDA-MB-468 (wild-type), 72 h) was 7.45; with MDA-MB-231 cells it was 7.30; with SK-BR-3 cells, 6.94; in the data set on MCF-7 cells (MCF-7, 72 h), 7.20; in the data set on BT-474 cells, 7.49; in data set [8] (ONC212-resistant MDA-MB-468, 72 h) it was 6.45. Further, the “increase in the IC50 value, resistant vs wild-type cells” value in data set [8] is given as “approximately 10 fold”.
